Measured values taken from ChEMBL document CHEMBL3612036, “Design, Synthesis, and Cardioprotective Effects of N-Mercapto-Based Hydrogen Sulfide Donors” (J Med Chem, 2015).
Calls of active or inactive are those of the source. The rule behind the calls is not given here.

How the values were obtained:
[1] = […] peak time for H2S release in pH 7.4 PBS buffer containing 10% THF incubated for 2 hrs at room temperature in presence of cysteine by methylene blue based UV-Vis spectrometry; type: physicochemical; conditions: pH 7.4, 2 h
Procedure, shortened: (§1)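 Donor (30 mM THF stock; 0.1 mM final) was added to PBS (pH 7.4, 50 mM)/THF 9:1 containing the stated thiol, at room temperature for 2 h. 1.0 mL aliquots were taken periodically into methylene blue cocktail (zinc acetate, N,N-dimethyl-p-phenylenediamine in HCl, FeCl3 in HCl) and reacted 15 min. Absorbance was read at 670 nm and H2S quantified against a Na2S calibration curve; peak concentration and peak time were recorded.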

[2] = […] peak time for H2S release in pH 7.4 PBS buffer containing 10% THF incubated for 2 hrs at room temperature in presence of 1 mM GSH by methylene blue based UV-Vis spectrometry; type: physicochemical; conditions: pH 7.4, 2 h; procedure, shortened: as §1
[3] = GSH-induced H2S release assessed as peak H2S level in pH 7.4 PBS buffer containing 10% THF incubated for 2 hrs at room temperature in presence of cysteine by methylene blue based UV-Vis spectrometry; type: physicochemical; conditions: pH 7.4, 2 h; procedure, shortened: as §1
[4] = GSH-induced H2S release assessed as peak H2S level in pH 7.4 PBS buffer containing 10% THF incubated for 2 hrs at room temperature in presence of 1 mM GSH by methylene blue based UV-Vis spectrometry; type: physicochemical; conditions: pH 7.4, 2 h; procedure, shortened: as §1
[5] = test system: H9c2; assay: Cytotoxicity against rat H9c2 cells assessed as reduction in cell viability at >80 uM incubated for 1 hr by CCK8 assay; type: cell-based; conditions: h9c2, 1 h
Procedure, shortened: (§2)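 H9c2 cells (high-glucose DMEM, 10% FBS, 37 °C, 5% CO2) were exposed 1 h to donor over 20–160 μM, either alone or with 480 μM cysteine, then washed twice with PBS. Viability was measured by CCK-8 (1:10 dilution, 3 h at 37 °C, absorbance 450 nm). The mean OD of 4 wells was expressed as % of control, in triplicate.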

[6] = test system: H9c2; assay: Cytoprotective activity against H2O2-induced cell damage in rat H9c2 cells at 160 uM pre-incubated for 1 hr before H2O2 challenge for 5 hrs in presence of 480 uM cysteine by LDH release assay; type: functional, cell-based
Procedure, shortened: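 H9c2 cells at about 70% confluence were preconditioned 1 h with donor plus cysteine (480 μM), then treated with H2O2 (400 μM) for 5 h. Extracellular LDH was measured in supernatant; intracellular LDH in lysate made with 2% Triton X-100 in DMEM. Kit reaction ran 10 min at room temperature, read at 490/600 nm. % release = extracellular/(extracellular+intracellular). Run 4 times.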

[7] = test system: H9c2; assay: Cytotoxicity against rat H9c2 cells assessed as reduction in cell viability at <40 uM incubated for 1 hr by CCK8 assay; type: cell-based; conditions: h9c2, 1 h; procedure, shortened: as §2
[8] = test system: H9c2; assay: Cytotoxicity against rat H9c2 cells assessed as reduction in cell viability at 160 uM in presence of 480 uM cysteine incubated for 1 hr by CCK8 assay; type: cell-based; conditions: h9c2, 1 h; procedure, shortened: as §2
[9] = test system: H9c2; assay: Cytoprotective activity against H2O2-induced cell damage in rat H9c2 cells assessed as reduction in mitochondrial membrane potential loss at 160 uM pre-incubated for 1 hr before H2O2 challenge for 5 hrs in presence of 480 uM cysteine by Rh123 dye based fluorescent microscopy; type: functional
Procedure, shortened: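 H9c2 cells were grown in high-glucose DMEM with 10% FBS at 37 °C, 5% CO2. They were pretreated 1 h with donor plus cysteine (480 μM), then given H2O2 (400 μM) for 5 h. Rh123 (10 mg/L) was added for 15 min at 37 °C. Fluorescence microscopy gave mean Rh123 intensity from four random fields.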

[10] = test system: Mus musculus; assay: Effect on area-at-risk per left ventricle in C57BL6/J mouse model of myocardial ischemia/reperfusion at 50 and 100 ug/kg dosed through direct intracardiac injection at time of reperfusion by TTC staining method; type: organism-based, Heart left ventricle; conditions: in vivo, 0.1 mg/kg
Procedure, shortened: (§3)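 Male C57BL/6J mice, 10–12 weeks old, anesthetised with pentobarbital (50 mg/kg) plus ketamine (60 mg/kg). Left coronary artery occluded with PE-10 tubing for 45 min. Single intracardiac injection at reperfusion; vehicle 0.5% v/v THF in sterile saline. Reperfusion lasted 24 h, then area-at-risk and infarct measured by Evans blue/TTC staining. n = 6–17 per group.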

[11] = test system: Mus musculus; assay: Cardioprotective activity in C57BL6/J mouse model of myocardial ischemia/reperfusion assessed as reduction in infarct size per area-at-risk dosed through direct intracardiac injection at time of reperfusion by TTC staining method; type: functional, organism-based; conditions: Myocardium; procedure, shortened: as §3
[12] = Induction of […] release in pH 7.4 PBS buffer containing 10% THF incubated for 2 hrs at room temperature in presence of 0.5 mM cysteine by methylene blue based UV-Vis spectrometry; type: physicochemical; conditions: pH 7.4, 2 h; procedure, shortened: as §1
[13] = test system: Mus musculus; assay: Cardioprotective activity in C57BL6/J mouse model of myocardial ischemia/reperfusion assessed as reduction in infarct size per area-at-risk at 100 ug/kg dosed through direct intracardiac injection at time of reperfusion by TTC staining method; type: functional; conditions: Myocardium; procedure, shortened: as §3
[14] = Induction of […] release in pH 7.4 PBS buffer containing 10% THF incubated for 2 hrs at room temperature in presence of 2 mM cysteine by methylene blue based UV-Vis spectrometry; type: physicochemical; conditions: pH 7.4, 2 h; procedure, shortened: as §1
[15] = test system: H9c2; assay: Cytoprotective activity against H2O2-induced cell damage in rat H9c2 cells at 160 uM incubated for 1 hr before H2O2 challenge for 5 hrs by CCK8 assay; type: functional, cell-based
Procedure, shortened: (§4)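 H9c2 cells (high-glucose DMEM, 10% FBS, 37 °C, 5% CO2) were preincubated 1 h with test agent, washed with PBS, then exposed to H2O2 (400 μM) for 5 h. Viability was read by CCK-8 (1:10 dilution, 3 h at 37 °C, absorbance 450 nm). The mean OD of 4 wells was expressed as % of control. Experiments were done in triplicate.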

[16] = test system: H9c2; assay: Cytoprotective activity against H2O2-induced cell damage in rat H9c2 cells at 480 uM incubated for 1 hr before H2O2 challenge for 5 hrs by CCK8 assay; type: functional, cell-based; procedure, shortened: as §4

SMILES	Time [1] [min]	Time [2] [min]	Activity [3] [µM]	Activity [4] [µM]	other results
O=C(NSC(=O)C1CCCC1)c1ccccc1	60	65	40.9	49.9	–
CCC(=O)NSC(=O)c1ccccc1	55	60	44.1	54.1	–
COc1ccc(C(=O)SNC(=O)c2ccccc2)cc1	60	65	41.8	46.8	Activity [5]: Toxic; Activity [6]: Active; Activity [7]: Non-toxic; Activity [8]: Non-toxic; Activity [9]: Active
Cc1ccc(NC(=O)NSC(=O)c2ccccc2)cc1	90	130	21.8	27.4	–
Cc1ccc(C(=O)SNC(=O)c2ccccc2)cc1	60	60	45.4	39.8	–
O=C(NSC(=O)c1ccccc1)c1ccccc1	55	65	55.8	51.2	Activity [10]: Non-toxic; Activity [5]: Toxic; Activity [6]: Active; Activity [7]: Non-toxic; inhibition [11]: Dose-dependent effect; Activity [12]: Not Active; inhibition in vivo at 0.1 mg/kg [13]: 35%; Activity [8]: Non-toxic; Activity [9]: Active; Activity [14]: Active
CN(C)c1ccc(C(=O)SNC(=O)c2ccccc2)cc1	65	80	19.5	7.6	–
NC(=O)c1ccccc1	–	–	–	–	Activity [15]: inactive
O=C(NSC(=O)c1ccccc1)c1cccc(Cl)c1	60	70	25.2	29.9	–
O=C(NSC(=O)C1CCCCC1)c1ccccc1	65	80	48.1	68.2	–
CCCC(=O)NSC(=O)c1ccccc1	60	60	45.9	58.3	–
O=C(Cc1ccccc1)SNC(=O)c1ccccc1	50	60	33.4	47.5	–
COC(=O)c1ccc(C(=O)SNC(=O)c2ccccc2)cc1	50	55	38.8	36	–
COc1ccc(C(=O)SNC(=O)Nc2ccccc2)cc1	105	120	14.1	26.4	–
O=C(N[C@@H](CS)C(=O)O)c1ccccc1	–	–	–	–	Activity [15]: inactive
O=C(NSC(=O)c1ccc(Cl)cc1)Nc1ccccc1	95	120	18.2	24.9	–
O=C(NSC(=O)c1ccc(F)cc1)Nc1ccccc1	75	90	18.8	18.5	–
O=C(NSC(=O)c1cccc(Cl)c1)c1ccccc1	50	60	49.4	31.3	–

SMILES	Time [1] [min]	Time [2] [min]	Activity [3] [µM]	Activity [4] [µM]	other results
COc1ccccc1C(=O)SNC(=O)c1ccccc1	60	80	29	34	–
O=C(NSC(=O)c1ccccc1)Nc1ccc(Cl)cc1	110	120	10.7	20.9	–
N[C@@H](CS)C(=O)O	–	–	–	–	Activity [16]: inactive
CC(=O)SNC(=O)c1ccccc1	60	70	48.4	63.1	–
CC(C)(C)C(=O)SNC(=O)c1ccccc1	80	90	37.5	48.1	–
CC(=O)Oc1ccccc1C(=O)NSC(=O)c1ccccc1	60	60	35.1	44.5	–
Cc1ccccc1C(=O)SNC(=O)c1ccccc1	60	70	29.4	19.8	–
Cc1ccc(C(=O)SNC(=O)Nc2ccccc2)cc1	105	130	16.5	20	–
CC(C)C(=O)SNC(=O)c1ccccc1	65	70	40.7	58.4	–
CC(C(=O)SNC(=O)c1ccccc1)c1ccccc1 (stereo unspecified)	60	70	48.2	55.6	–
COc1cccc(C(=O)SNC(=O)c2ccccc2)c1	55	80	47	39.5	–
Cc1cccc(C(=O)SNC(=O)c2ccccc2)c1	55	65	49.3	39.3	–
O=C(NSC(=O)c1ccccc1)c1ccc(F)cc1	55	65	38.5	43.3	–
Cc1ccccc1C(=O)NSC(=O)c1ccccc1	55	65	51.4	57.6	–
O=C(NSC(=O)c1ccc(C(F)(F)F)cc1)c1ccccc1	45	60	48.3	28.1	–
CC(=O)NSC(=O)c1ccccc1	45	50	46.4	58.3	–
O=C(NSC(=O)c1ccccc1)Nc1ccccc1	95	110	21.5	29.9	–
